What was measured:
[1] = system: individuals with obesity and hypertension; test: 8 weeks treatment, fasting plasma before and after; type: in vivo, human; conditions: amlodipine 10 mg once a day, n = 7, control group
How it was run: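 Multicentre, randomized, double-blinded study in adults with hypertension and obesity. Participants received amlodipine 10 mg once daily (n = 7) or sacubitril/valsartan 194 mg/206 mg once daily (n = 7) for 8 weeks. Plasma was sampled after an overnight fast before and after treatment. Glucagon was measured by validated 2-site enzyme immunoassay and L-amino acids by a commercial kit.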

NEP activity = biological target: T1, NEP activity (Mus musculus, UniProt Q61391); test: Inhibition of NEP activity in mice by oral sacubitril; type: in vivo; conditions: sacubitril 0.7 nmol/g BW, oral gavage; data not shown
T1 sequence (Q61391 1-750): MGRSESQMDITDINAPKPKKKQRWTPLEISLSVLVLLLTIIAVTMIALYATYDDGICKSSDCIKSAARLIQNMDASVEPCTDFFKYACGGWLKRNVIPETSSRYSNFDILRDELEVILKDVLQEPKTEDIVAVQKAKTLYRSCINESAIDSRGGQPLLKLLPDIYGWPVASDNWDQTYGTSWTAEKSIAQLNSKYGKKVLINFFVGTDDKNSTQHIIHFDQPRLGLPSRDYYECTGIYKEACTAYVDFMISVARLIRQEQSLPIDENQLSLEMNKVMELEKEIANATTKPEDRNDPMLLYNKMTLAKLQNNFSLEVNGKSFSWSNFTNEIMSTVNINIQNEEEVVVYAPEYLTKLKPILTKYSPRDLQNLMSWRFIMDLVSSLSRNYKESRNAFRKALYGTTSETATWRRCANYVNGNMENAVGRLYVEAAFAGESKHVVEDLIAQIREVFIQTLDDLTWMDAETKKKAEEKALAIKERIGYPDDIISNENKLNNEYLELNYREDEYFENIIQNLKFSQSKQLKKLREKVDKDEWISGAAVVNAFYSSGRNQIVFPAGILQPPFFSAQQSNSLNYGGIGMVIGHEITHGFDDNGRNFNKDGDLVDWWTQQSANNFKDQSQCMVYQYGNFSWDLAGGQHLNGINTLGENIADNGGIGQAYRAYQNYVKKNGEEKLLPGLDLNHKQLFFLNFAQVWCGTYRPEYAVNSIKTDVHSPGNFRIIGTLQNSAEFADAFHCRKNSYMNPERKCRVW

[2] = used to correct the oral dose; species and source not given; cited from earlier work
male C57BL/6JRj mice = test: Oral amino acid challenge in male mice treated with sacubitril; type: in vivo; conditions: AA challenge, n = 6
How it was run: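 Male C57BL/6JRj mice (~22 g) were acclimatized for at least 1 week. At –30 min they received sacubitril (0.7 nmol/g BW; DMSO stock diluted in PBS) or vehicle (PBS, 0.7% DMSO) by oral gavage. Amino acids (34 mg, Vamin solution) were gavaged at 0 min. Tail blood was sampled at 0, 10, 15, 30, 60 and 180 min for glucometer glucose and EDTA plasma. Plasma glucagon was measured by two-site enzyme immunoassay; L-amino acids and urea by kits.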

[3] = system: GLP-1R^–/– mice and GLP-1R^+/+ mice; type: in vivo; conditions: sacubitril at -30 min, AAs 34 mg oral
female C57BL/6JRj mice [4] = test: Oral amino acid challenge in female mice treated with sacubitril, GRA or Ex9-39; type: in vivo; conditions: AAs 34 mg oral
How it was run: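 Female C57BL/6JRj mice (n = 7-10) were fasted 3 h. They were pretreated with GRA vehicle or GRA (100 mg/kg oral) at –180 min, or Ex9-39 (100 µg i.p.) at –15 min. Sacubitril (oral gavage) or PBS/0.7% DMSO was given at –30 min. An amino-acid mixture (34 mg, oral gavage) followed at 0 min. Blood glucose was measured from tail bleeds by handheld glucometer at 0, 10, 15, 30, 60 and 180 min.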

female C57BL/6JRj mice [5] = test: Female mice given water instead of amino acids; type: in vivo; conditions: sacubitril coadministered with vehicle, GRA or Ex9-39 vs these alone; n = 3
How it was run: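 Female C57BL/6JRj mice were fasted 3 h with free water. They received GRA (100 mg/kg, oral gavage suspension) or its vehicle at –180 min, or Ex9-39 (100 µg i.p.) at –15 min. Sacubitril (0.7 nmol/g BW, oral gavage; DMSO diluted in PBS) or PBS/0.7% DMSO was given at –30 min, then water at 0 min. Retrobulbar blood was taken at 0–180 min for plasma glucagon by 2-site enzyme immunoassay.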

recombinant NEP = test: ANP degradation by recombinant NEP; type: biochemical; conditions: MALDI-TOF
healthy young men = test: Single dose of sacubitril/valsartan; type: in vivo, human; conditions: valsartan alone 206 mg; n = 3
How it was run: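 Healthy men meeting the crossover-trial inclusion criteria (n = 3) received valsartan 206 mg 30 min before a solid mixed meal (42 g carbohydrate, 25 g fat, 26 g protein), or the meal alone, on separate occasions. Blood was drawn at –60, –15, 0, 30, 45, 90 and 180 min. Plasma glucagon was measured by validated 2-site enzyme immunoassay, and the postprandial response was expressed as incremental AUC.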

CCOC(=O)C1=C(COCCN)NC(C)=C(C(=O)OC)C1c1ccccc1Cl (centres unmarked) [amlodipine]
plasma concentrations of glucose, glucagon, or AAs, after vs before [1]: no significant changes

CCOC(=O)[C@H](C)C[C@@H](Cc1ccc(-c2ccccc2)cc1)NC(=O)CCC(=O)O [sacubitril]
inhibition of NEP activity in mice (NEP activity): ~ 60%
bioavailability [2]: 60%
blood glucose or plasma concentrations of AAs, male mice (male C57BL/6JRj mice): without altering blood glucose or plasma concentrations of AAs
plasma concentrations of glucagon, male mice (male C57BL/6JRj mice): increased plasma concentrations of glucagon
plasma concentrations of urea, male mice (male C57BL/6JRj mice): did not increase plasma concentrations of urea
plasma AA iAUC in GLP-1^–/– mice ([3]; mean ± SD, vehicle 255 ± 118, P = .05): 376 ± 67
augmenting effect on AA-stimulated glucagon levels in GLP-1R^+/+ mice ([3]; time point 15 minutes, P = .02): apparent only in littermate controls
glucagon response to AAs in GLP-1R^–/– mice ([3]; vs vehicle): did not, however, increase the glucagon response to AAs
blood glucose concentrations in response to an AA challenge in GLP-1R^–/– mice ([3]; vs vehicle, P = .03): increased blood glucose concentrations
plasma concentrations of glucagon, coadministration with Ex9-39 vs Ex9-39 alone (female C57BL/6JRj mice [4]; sacubitril 0.7 nmol/g BW + Ex9-39 100 µg): increased plasma concentrations of glucagon more
plasma concentrations of amino acids vs vehicle (female C57BL/6JRj mice [4]; sacubitril 0.7 nmol/g BW oral): no effect on plasma concentrations of amino acids
blood glucose concentrations in response to an AA challenge (female C57BL/6JRj mice [4]; sacubitril 0.7 nmol/g BW oral, vs vehicle): no significant increase
plasma concentrations of glucagon, water instead of AAs (female C57BL/6JRj mice [5]): increased numerically

C[C@H](C[C@@H](Cc1ccc(-c2ccccc2)cc1)NC(=O)CCC(=O)O)C(=O)O [sacubitrilat]
effect on NEP-induced ANP cleavage (recombinant NEP; sacubitrilat added): prevented by the addition of sacubitrilat

CCCCC(=O)N(Cc1ccc(-c2ccccc2-c2nnn[nH]2)cc1)[C@H](C(=O)O)C(C)C [valsartan]
effect on postprandial plasma concentrations of glucagon vs control (healthy young men): no effect

atrial natriuretic peptide [ANP]
degradation of ANP by NEP (recombinant NEP; positive control, recombinant NEP, Supplementary Fig. 2A and 2B): NEP cleavage resulted in the formation of a known substrate (m/z 2585)
